Screening results: PubChem BioAssay, Johns Hopkins Ion Channel Center
Sampled rows, rich in hits. Any-hit rate of the full collection: about 3.8%.
KCNK3 block: human KCNK3 channel inhibition, primary screen. 340,000 tested, 0.84% active. AID 602410. B-score at 10 µM. CHO-KCNK3 thallium flux, FluxOR fluorescence; stronger effect = lower value;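 active means B-score under library mean minus 4 SD, starting fluorescence ratio at most library mean plus 5 SD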;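 further: more negative B-score means stronger inhibition of thallium flux through KCNK3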
KCNQ1 inh: blocks the human KCNQ1 potassium channel; P51787; CHO-K1 KCNQ1, FluxOR thallium flux fluorescence; stronger effect = higher value; B-score at 10 µM; 310,000 tested, 1.3% active;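 active means compounds whose thallium flux B-score, printed positive for inhibition, exceeds three library SD while starting fluorescence stays within three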;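 further: channel opened by potassium depolarization with thallium stimulus after 20 min compound exposure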
hERG protect: shields human hERG channel from block by proarrhythmic agents. AID 1511. CHO-hERG, FluxOR thallium flux, dofetilide IC70 present. 310,000 tested, 0.51% active. Q12809. activation (rescue from dofetilide block), less the hit threshold, % at 10 µM;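 active means activation above the mean of controls blocked by dofetilide plus 5 SD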;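 further: thallium influx through hERG after potassium depolarization seen as dye fluorescence rise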
Target sequence (Q12809 whole entry, looked up): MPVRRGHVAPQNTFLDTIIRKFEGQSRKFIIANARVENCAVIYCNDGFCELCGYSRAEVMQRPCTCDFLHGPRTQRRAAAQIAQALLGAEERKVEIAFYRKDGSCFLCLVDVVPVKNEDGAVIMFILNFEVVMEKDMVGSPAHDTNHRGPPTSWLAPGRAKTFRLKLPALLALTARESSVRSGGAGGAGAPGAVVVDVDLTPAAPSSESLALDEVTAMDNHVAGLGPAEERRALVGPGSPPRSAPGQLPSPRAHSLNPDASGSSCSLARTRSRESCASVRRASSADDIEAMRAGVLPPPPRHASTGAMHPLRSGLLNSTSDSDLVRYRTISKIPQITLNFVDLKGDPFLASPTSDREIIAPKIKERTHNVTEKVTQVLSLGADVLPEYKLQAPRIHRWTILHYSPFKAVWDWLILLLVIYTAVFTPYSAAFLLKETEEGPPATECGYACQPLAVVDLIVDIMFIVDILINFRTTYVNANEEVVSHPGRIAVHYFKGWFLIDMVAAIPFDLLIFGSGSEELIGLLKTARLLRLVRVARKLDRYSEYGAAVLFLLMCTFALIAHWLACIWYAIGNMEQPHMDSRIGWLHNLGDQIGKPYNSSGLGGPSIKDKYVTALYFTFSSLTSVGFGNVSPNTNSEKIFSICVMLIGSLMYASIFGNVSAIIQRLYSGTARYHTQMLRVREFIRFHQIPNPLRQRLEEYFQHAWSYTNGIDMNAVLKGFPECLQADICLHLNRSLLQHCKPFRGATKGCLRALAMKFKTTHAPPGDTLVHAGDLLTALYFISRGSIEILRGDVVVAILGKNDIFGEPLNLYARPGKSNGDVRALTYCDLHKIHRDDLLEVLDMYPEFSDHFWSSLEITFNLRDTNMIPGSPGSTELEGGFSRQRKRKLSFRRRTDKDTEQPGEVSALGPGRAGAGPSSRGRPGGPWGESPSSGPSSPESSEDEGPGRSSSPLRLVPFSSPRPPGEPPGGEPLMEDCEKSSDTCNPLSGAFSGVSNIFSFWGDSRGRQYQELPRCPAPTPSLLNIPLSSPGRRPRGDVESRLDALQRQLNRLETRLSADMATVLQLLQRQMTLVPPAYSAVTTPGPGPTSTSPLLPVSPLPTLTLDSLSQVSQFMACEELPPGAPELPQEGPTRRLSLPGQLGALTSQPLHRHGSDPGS
KCNK9 inh: human KCNK9 channel inhibition. Q9NPC2. HEK293 KCNK9, FluxOR thallium flux fluorescence; stronger effect = lower value. B-score at 10 µM. 310,000 tested, 1.2% active;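 active means ratio B-score over 3 SD below the library mean, with starting fluorescence within 5 SD of its mean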;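 further: negative B-score means less thallium flux so channel inhibition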
Kir21 block: inhibitors of mouse Kir2.1 inward-rectifier potassium channel; AID 1672; HEK293-Kir2.1, FluxOR thallium flux fluorescence; stronger effect = lower value; 310,000 tested, 0.85% active; B-score at 10 µM; P35561;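 active means fluorescence ratio B-score at or below minus 3 SD of library scores, with starting-brightness B-score within 2 SD, cut at about -4.2 in these data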;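 further: channel flux triggered by added potassium and thallium sulfate stimulus; B-score of peak minus minimum fluorescence over baseline after thallium stimulus; more negative B-score means stronger Kir2.1 block with less thallium influx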
KCNQ1 act: human KCNQ1 channel potentiation or activation. P51787. CHO-K1 KCNQ1, thallium flux FluxOR fluorescence; stronger effect = higher value. B-score at 10 µM. 310,000 tested, 0.35% active;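 active means fluorescence ratio B-score, a plate-corrected score, at least three library SD, with initial intensity B-score within 5 SD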
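assay system = CHO-K1 cells stably expressing KCNQ1 | medium = assay buffer, equal DMSO in all wells | timing = 37 °C overnight plating, 90-min dark dye load, 20-min compound pretreatment | measured by = kinetic FluxOR thallium fluorescence, 10-s 1-Hz baseline, 110-s post-stimulus read | measure = fluorescence change relative to baseline, converted to B score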
Starred values were filed as active, the others as inactive; i = inactive; . = no result shown; ! = not active in a repeat.

SMILES | KCNK3 block | KCNQ1 inh | hERG protect | KCNK9 inh | Kir21 block | KCNQ1 act
CN(C)S(=O)(=O)c1ccc(NC(=O)CCNC(=O)c2ccco2)cc1 | i | i | -3 | i | 0.11 | i
Clc1ccc(CO/N=C/c2cccs2)cc1 | i | i | -4 | i | -0.12 | i
CCCCNc1c(-c2cccc(-c3ccc(OC)cc3)c2)nc2ccc(C)cn12 | i | 7* | -35 | i | 0.19 | i
OCCN1CCN(CCCN2c3ccccc3Sc3ccc(C(F)(F)F)cc32)CC1 | i | i | -22 | i | -7.1* | i
O=C1Nc2ccccc2C(=O)C1(Cl)Cc1ccccc1 (configuration not stated) | i | i | -4 | i | -5.2* | i
COc1cccc(N=Nc2ccc3cccnc3c2O)c1 | i | i | -8 | i | 0 | 9*
COc1cc(CNCc2ccccc2Cl)ccc1OCC(=O)NC1CCCCC1 | i | i | -5 | i | -4.7* | i
O=C(CSc1ncccn1)NCc1cccc(Cl)c1 | i | i | 6.3* | i | -0.22 | i
CNc1snc(C)c1C(=O)OC(C)C(=O)Nc1ccc(F)cc1 (configuration not stated) | i | . | . | . | . | .
O=S(=O)(Nc1ccc2cn[nH]c2c1)c1ccc(Cl)cc1 | i | i | -7 | i | -2.8 | i
OCCCc1nc2ccccc2n1CCc1ccccc1 | i | i | -9 | i | -1 | i
Cc1cccn2c(=O)c3cc(C#N)c(=NC(=O)c4ccccc4)n(Cc4ccco4)c3nc12 | -9.1*! | i | -22 | -7.3* | -0.07 | i
COCCn1c(=O)c2c(nc3n2CC(C)CN3Cc2ccccc2)n(C)c1=O (configuration not stated) | i | i | -4 | i | -0.1 | i
CCCN(C(=O)COC(=O)c1[nH]c(C)c(C(=O)OC)c1C)c1c(N)n(Cc2ccccc2)c(=O)[nH]c1=O | i | i | -14 | i | 0.54 | i
Cc1nc(N2CCN(C)CC2)c2c(C)c(C(=O)Nc3ccc(F)cc3)sc2n1 | i | i | -4 | i | 0.37 | i
NC(N)=NN=C1CCCCCCCCCCC1 | i | 7* | -26 | i | -11* | i
Cc1ccc(OCc2cc(C(=O)NC3CCc4ccccc43)no2)cn1 (configuration not stated) | i | i | -8 | i | -0.85 | i
Cc1ccc(CCNC(=O)C2CCC(=O)N(Cc3ccccc3F)C2)o1 (configuration not stated) | i | i | -10 | i | -0.01 | i
O=S(=O)(c1cnc(Cl)c(Cl)c1)N1CCCc2ccccc21 | i | i | -6 | i | -4.6* | i
COCC1CCN(Cc2nc(-c3ccc(OC)cc3)no2)CC1 | i | i | -6 | i | -1 | i
N#C/C(=C/Nc1ccccc1C(=O)O)C(N)=O | i | i | -5 | i | -2.1 | i
N#C/C(=N\Nc1cccc(F)c1)C(=O)C1CC1 | i | 6* | -10 | i | -2 | i
O=C(/C=C/c1cccc(Br)c1)c1ccc2c(c1)OCO2 | i | i | -9 | -7.8* | 1.9 | i
COc1ccc(CN2CCN(Cc3cccc4nonc34)CC2CCO)c(C)c1C (configuration not stated) | i | i | 5.3* | i | -1.5 | i
CN(C)c1ccc(C=c2c3ccccc3n3c2cc(-c2ccccc2)[n+]3C)cc1 | -15* | . | . | . | . | .
SMILES | KCNK3 block | KCNQ1 inh | hERG protect | KCNK9 inh | Kir21 block | KCNQ1 act
CCC(=O)Oc1ccc2ccccc2c1CNC(=O)c1ccccc1 | i | i | -5 | i | 3.3 | i
Cc1cccc(NC(=S)NNC(=O)c2csc3c2CCC(C)C3)c1 (configuration not stated) | i | i | -1 | i | -1.3 | 20*
O=C(CCNc1ccc(Cl)c(C(F)(F)F)c1)c1ccco1 | i | i | -12 | -7.3* | -0.42 | i
CCOC(=O)C1=C(CC)Nc2ccccc2N=C1NC(=O)CCNC(C)=O | i | i | -4 | i | -0.01 | i
COc1cc(CNC(C)(C)CO)cc(Br)c1OCc1ccc(Cl)cc1Cl | i | i | -27 | -6.6* | -10* | i
O=C(c1cnc(Cl)c(Cl)c1)N1CCN(S(=O)(=O)c2ccc3ccccc3c2)CC1 | i | . | . | . | . | .
CCOC(=O)c1c(NC(=O)COC(=O)c2nccnc2N)sc2c1CCC2 | -11* | . | . | . | . | .
CCC1CCC(NC(=O)Nc2cccc(OC)c2)CC1 (configuration not stated) | i | i | -15 | i | -0.93 | i
CSc1ccc(C(=O)N2CCc3ccc(NC(=O)c4ccccn4)cc3C2)cc1 | i | i | -11 | i | -0.99 | i
NS(=O)(=O)c1ccc(CCNC(=O)COC(=O)CC(c2ccccc2)c2ccccc2)cc1 | i | i | -11 | i | -5.1* | i
COc1cccc(NC(=O)CSc2nc3c(sc4ccccc43)c(=O)n2CCCN2CCCC2)c1 | i | i | -14 | i | -5.7* | i
Cc1cccc(NC(=O)c2ccc(-n3ccnc3)nc2)c1 | i | i | -20 | i | 0.58 | i
O=C(NNC(=O)c1ncc(Cl)c(Cl)c1Cl)c1ccc(F)cc1 | i | i | -11 | i | -0.46 | i
CCOc1ccc(NC(=O)c2cccc(NC(C)=O)c2)cc1S(=O)(=O)N1CCCC1 | i | . | . | . | . | .
O=C(CN1C(=O)c2ccccc2C1=O)OCC(=O)c1ccccc1 | i | i | -4 | i | 0.53 | i
CC(C)(C)OC(=O)[C@H]1[C@H](c2ccc([N+](=O)[O-])cc2)C2(C(=O)c3ccccc3C2=O)C2c3ccccc3C=NN21 (some centres not stated) | i | i | -9 | i | -0.87 | i
O=C(CCc1nc2ccccc2c(=O)[nH]1)Nc1cc(C(F)(F)F)ccc1N1CCOCC1 | i | i | -7 | i | -0.5 | i
O=C(COC(=O)C1CCN(S(=O)(=O)c2ccccc2)CC1)NCCc1ccccc1 | i | . | . | . | . | .
CCCN(CC(=O)Nc1ccccc1Br)CC(=O)Nc1ccc(F)c(F)c1F | i | i | -8 | -7* | -0.63 | i
CC1=C(C(=O)N2CCCC(N3CCN(c4cccc(Cl)c4)CC3)C2)OCCO1 (configuration not stated) | i | i | -9 | i | -0.08 | i
Cc1nn(CCc2nn[nH]n2)c2nc(-c3ccc(C4CCCCC4)cc3)cc(C(F)(F)F)c12 | i | i | -16 | i | 2.5 | 50*
Cc1c(NC(=O)CSc2nncn2-c2ccccc2)c(=O)n(-c2ccccc2)n1C | i | i | -9 | i | 0.03 | i
COc1ccc(C(=O)C2CCCN(Cc3cc(C)c(O)c(C)c3)C2)c(OC)c1 (configuration not stated) | i | i | -6 | i | -1.5 | i
